{
  "source": "paper PMC3401603",
  "about": "(Nature Chemical Biology, 2012)",
  "key": {"[1]": {"target": "wild-type menin (Homo sapiens, UniProt O00255)", "sequence (O00255 whole entry)": "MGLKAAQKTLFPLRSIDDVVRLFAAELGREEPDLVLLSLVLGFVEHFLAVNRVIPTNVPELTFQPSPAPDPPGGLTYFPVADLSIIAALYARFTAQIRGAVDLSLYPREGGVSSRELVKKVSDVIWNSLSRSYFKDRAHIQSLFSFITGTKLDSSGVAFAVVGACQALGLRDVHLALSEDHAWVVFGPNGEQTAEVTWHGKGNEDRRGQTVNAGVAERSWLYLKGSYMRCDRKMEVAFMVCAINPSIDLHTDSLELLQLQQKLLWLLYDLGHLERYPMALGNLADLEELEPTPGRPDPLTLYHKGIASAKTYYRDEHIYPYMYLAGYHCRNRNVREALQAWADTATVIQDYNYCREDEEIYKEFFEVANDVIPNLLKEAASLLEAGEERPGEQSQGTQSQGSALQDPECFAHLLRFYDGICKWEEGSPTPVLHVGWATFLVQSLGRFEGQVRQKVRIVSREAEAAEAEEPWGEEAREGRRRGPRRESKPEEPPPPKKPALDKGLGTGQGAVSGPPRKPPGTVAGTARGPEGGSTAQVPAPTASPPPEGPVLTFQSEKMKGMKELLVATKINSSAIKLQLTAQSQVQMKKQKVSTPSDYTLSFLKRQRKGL", "experiment": "Thermal shift assay, wild-type menin", "format": "binding"}, "[2]": {"target": "M278K menin mutant (Homo sapiens, UniProt O00255, M278K)", "sequence (O00255 whole entry M278K)": "as the sequence (O00255 whole entry) above, with M278K counted along it", "experiment": "Thermal shift assay, M278K menin mutant", "format": "binding"}, "[3]": {"target": "Y323K menin mutant (Homo sapiens, UniProt O00255, Y323K)", "sequence (O00255 whole entry Y323K)": "as the sequence (O00255 whole entry) above, with Y323K counted along it", "experiment": "Thermal shift assay, Y323K menin mutant", "format": "binding"}, "[4]": {"target": "menin-MLL-AF9 complex (Homo sapiens, UniProt O00255)", "sequence (O00255 whole entry, one chain of several)": "as the sequence (O00255 whole entry) above", "experiment": "Co-immunoprecipitation in HEK293 cells transfected with Flag-MLL-AF9", "format": "cell-based", "method_in_brief": "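Menin co-precipitating with Flag-MLL-AF9 was detected by Western blot. Untransfected cells controlled for endogenous menin and for absence of MLL-AF9. Menin and MLL-AF9 expression levels were also checked by Western blot.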"}, "[5]": {"tested_on": "MLL-AF9 transduced BMC", "experiment": "MTT cell viability assay, MLL-AF9 transduced BMC", "format": "cell-based, mouse", "method_in_brief": "(§1)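 Retrovirally transduced mouse bone marrow cells were grown in IMDM with 15% FBS, 1% penicillin/streptomycin and IL-3. Growth inhibition by the test compound was measured by MTT viability assay. Quadruplicates, mean ± s.d.; three experiments.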"}, "[6]": {"tested_on": "MLL-ENL transduced BMC", "experiment": "MTT cell viability assay, MLL-ENL transduced BMC", "format": "cell-based, mouse", "method_in_brief": "as §1"}, "[7]": {"tested_on": "E2A-HLF transduced BMC", "experiment": "MTT cell viability assay, E2A-HLF transduced BMC", "format": "cell-based, mouse", "method_in_brief": "as §1"}, "[8]": {"tested_on": "MLL-AF9 transformed BMC", "experiment": "Methylcellulose colony formation assay, MLL-AF9 transformed BMC", "format": "cell-based, mouse", "conditions": "7 days", "method_in_brief": "(§2)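 Transduced BMC were plated at 5×10³ cells/ml in methylcellulose medium containing 20% IMDM, 1% penicillin/streptomycin, IL-3 and either the test compound or 0.25% DMSO. Colonies were stained with iodonitrotetrazolium chloride (1 mg/ml final, 37 °C, 30 min) and counted. For a second round, unstained colonies were counted, washed out in PBS, and 5×10³ cells were replated in the same medium with compound, then stained and counted.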"}, "[9]": {"tested_on": "E2A-HLF transformed BMC", "experiment": "Methylcellulose colony formation assay, E2A-HLF transformed BMC", "format": "cell-based, mouse", "method_in_brief": "as §2"}, "[10]": {"tested_on": "MLL-AF9 transformed BMC", "experiment": "Differentiation by morphology", "format": "cell-based, mouse", "conditions": "7 to 10 days, 25 μM"}, "[11]": {"tested_on": "MLL-ENL transformed BMC", "experiment": "Differentiation by morphology, MLL-ENL transformed BMC", "format": "cell-based, mouse"}, "[12]": {"tested_on": "E2A-HLF transformed BMC", "experiment": "Differentiation by morphology, E2A-HLF transformed BMC", "format": "cell-based, mouse"}, "[13]": {"tested_on": "CD11b expression in MLL-AF9 transformed BMC", "experiment": "CD11b expression by flow cytometry, MLL-AF9 transformed BMC", "format": "cell-based, mouse", "conditions": "7 days of treatment", "method_in_brief": "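BMC were cultured in IMDM with 15% FBS, penicillin/streptomycin and IL-3, and plated at 5×10⁵ cells/ml with the test compound or 0.25% DMSO. Every 48h the medium was changed, viable density restored and compound resupplied. 1.5×10⁵ cells were washed in PBS/1% FBS/0.1% NaN₃, stained with Pacific Blue anti-mouse CD11b (4 °C, 30 min), then Annexin V-FITC/PI, and run on flow cytometry. Triplicates, mean ± s.d.; one-way ANOVA against DMSO; three experiments.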"}, "[14]": {"tested_on": "Hoxa9", "experiment": "Quantitative RT-PCR of Hoxa9 in MLL-AF9 transduced BMC", "format": "cell-based, mouse", "conditions": "6 days"}, "[15]": {"tested_on": "Meis1", "experiment": "Quantitative RT-PCR of Meis1 in MLL-AF9 transduced BMC", "format": "cell-based, mouse", "conditions": "6 days"}, "[16]": {"tested_on": "menin and MLL-AF9 at the Hoxa9 locus", "experiment": "ChIP at the Hoxa9 locus in MLL-AF9 transduced BMC", "format": "cell-based, mouse", "conditions": "12.5 μM", "method_in_brief": "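ChIP used BMC exposed to the test compound at 12.5 μM or to DMSO. Antibodies were against menin and AF9, with IgG as control. Enrichment was read at two sites in the Hoxa9 promoter region. Duplicate samples, mean ± s.d.; two experiments.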"}, "[17]": {"tested_on": "MV4;11 (harboring MLL-AF4)", "experiment": "MTT cell viability assay, MV4", "format": "cell-based, human", "conditions": "MV4;11, MTT, 72h", "method_in_brief": "(§3)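 Growth inhibition was read by MTT viability assay, with 72h treatment stated for KOPN-8 and MV4;11. Media: KOPN-8 and ML-2, RPMI-1640 with 10% FBS. MV4;11, RPMI-1640 with 10% FBS, 1% penicillin/streptomycin and NEAA. MonoMac-6, RPMI-1640 with 15% FBS, human insulin, penicillin/streptomycin and NEAA. For KOPN-8 and MV4;11: four samples, mean ± s.d., three experiments.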"}, "[18]": {"tested_on": "KOPN-8 (MLL-ENL)", "experiment": "MTT cell viability assay, KOPN-8", "format": "cell-based, human", "conditions": "KOPN-8, MTT, 72h", "method_in_brief": "as §3"}, "[19]": {"tested_on": "ML-2 (MLL-AF6)", "experiment": "MTT cell viability assay, ML-2", "format": "cell-based, human", "conditions": "ML-2, MTT", "method_in_brief": "as §3"}, "[20]": {"tested_on": "MonoMac6 (MLL-AF9)", "experiment": "MTT cell viability assay, MonoMac6", "format": "cell-based, human", "method_in_brief": "as §3"}, "[21]": {"tested_on": "Kasumi-1, ME-1, HAL-01 and REH", "experiment": "Growth of human acute leukemia cell lines lacking MLL fusions", "format": "cell-based", "conditions": "low HOXA9: Kasumi-1, ME-1, HAL-01, REH"}, "[22]": {"tested_on": "MV4;11", "experiment": "Annexin V/PI apoptosis assay, MV4", "format": "cell-based, human", "conditions": "MV4;11, 48h", "method_in_brief": "(§4)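 Cells were seeded at 5×10⁵ cells/ml and exposed to the test compound or vehicle (0.25% DMSO final) for 48h at 37 °C in 5% CO₂. 1.5×10⁵ cells were then stained with Annexin V-FITC and propidium iodide in Annexin V binding buffer for 10 min at room temperature in the dark, and analysed by flow cytometry. Three experiments in triplicate; mean and SD.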"}, "[23]": {"tested_on": "MonoMac6", "experiment": "Annexin V/PI apoptosis assay, MonoMac6", "format": "cell-based, human", "conditions": "MonoMac6, 48h", "method_in_brief": "as §4"}, "[24]": {"tested_on": "MV4;11 leukemia cells", "experiment": "Cell cycle analysis by FACS after PI staining, MV4", "format": "cell-based, human", "conditions": "MV4;11, PI staining"}, "[25]": {"tested_on": "CD11b expression in THP-1 cells", "experiment": "CD11b expression by flow cytometry, THP-1", "format": "cell-based, human", "conditions": "THP-1, 6 days of treatment"}, "[26]": {"tested_on": "HOXA9", "experiment": "qRT-PCR of HOXA9 in THP-1 cells", "format": "cell-based, human", "conditions": "THP-1, 6 days", "method_in_brief": "(§5)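 THP-1 cells in RPMI-1640 with 10% FBS, 1% penicillin/streptomycin and NEAA were treated with the test compound for 6 days. Total RNA (100–1000 ng) was reverse transcribed, and TaqMan qPCR measured human HOXA9 or MEIS1, normalised to 18S rRNA by the comparative Ct method. Duplicates, mean ± s.d.; three experiments.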"}, "[27]": {"tested_on": "MEIS1", "experiment": "qRT-PCR of MEIS1 in THP-1 cells", "format": "cell-based, human", "conditions": "THP-1, 6 days", "method_in_brief": "as §5"}},
  "data": [
    {"smiles": "CCCc1cc2c(N3CCN(C4=NCC(C)(C)S4)CC3)ncnc2s1", "note": "[MI-2]", "values": [
      {"measurement": "binding to wild-type menin", "setting": "[1]", "value": "clearly observed binding"},
      {"measurement": "binding to M278K menin mutant", "setting": "[2]", "value": "no binding"},
      {"measurement": "binding to Y323K menin mutant", "setting": "[3]", "value": "no binding"},
      {"measurement": "disruption of the menin-MLL-AF9 complex (co-IP)", "setting": "[4]", "value": "very efficiently disrupted"},
      {"measurement": "GI50", "setting": "[5]", "value": "~5", "unit": "µM"},
      {"measurement": "GI50", "setting": "[6]", "value": "~5", "unit": "µM"},
      {"measurement": "GI50", "setting": "[7]", "value": "> 50", "unit": "µM"},
      {"measurement": "effect on colony formation", "setting": "[8]", "value": "substantially reduced colony formation"},
      {"measurement": "effect on the number, size and morphology of colonies", "setting": "[9]", "value": "only a limited effect"},
      {"measurement": "differentiation (cell morphology)", "setting": "[10]", "value": "substantial changes in morphology, indicative of monocytic differentiation"},
      {"measurement": "differentiation (cell morphology)", "setting": "[11]", "value": "observed differentiation"},
      {"measurement": "differentiation (cell morphology)", "setting": "[12]", "value": "did not differentiate"},
      {"measurement": "expression of CD11b", "setting": "[13]", "value": "substantially increased"},
      {"measurement": "decrease of Hoxa9 expression level", "setting": "[14]; 12.5 μM", "value": "> 80", "unit": "%"},
      {"measurement": "decrease of Hoxa9 expression level", "setting": "[14]; 25 μM", "value": "> 80", "unit": "%"},
      {"measurement": "decrease of Meis1 expression level", "setting": "[15]; 12.5 μM", "value": "> 80", "unit": "%"},
      {"measurement": "decrease of Meis1 expression level", "setting": "[15]; 25 μM", "value": "> 80", "unit": "%"},
      {"measurement": "binding of menin and MLL-AF9 to the Hoxa9 locus (ChIP)", "setting": "[16]", "value": "decreased binding of menin and MLL-AF9"},
      {"measurement": "GI50", "setting": "[17]", "value": 9.5, "unit": "µM"},
      {"measurement": "GI50", "setting": "[18]", "value": 7.2, "unit": "µM"},
      {"measurement": "GI50", "setting": "[19]", "value": 8.7, "unit": "µM"},
      {"measurement": "GI50", "setting": "[20]", "value": 18, "unit": "µM"},
      {"measurement": "effect on proliferation", "setting": "[21]", "value": "very limited effect"},
      {"measurement": "Annexin V (+) and Annexin V/PI (+)/(+) cells (apoptosis)", "setting": "[22]", "value": "substantial, and dose-dependent increase"},
      {"measurement": "Annexin V (+) and Annexin V/PI (+)/(+) cells (apoptosis)", "setting": "[23]", "value": "substantial, and dose-dependent increase"},
      {"measurement": "effect on cell cycle progression", "setting": "[24]", "value": "consistent increase in the number of cells in G0/G1 phase"},
      {"measurement": "CD11b positive cells", "setting": "[25]", "value": "substantial increase in CD11b positive cells"},
      {"measurement": "expression of HOXA9", "setting": "[26]", "value": "substantially reduced expression"},
      {"measurement": "expression of MEIS1", "setting": "[27]", "value": "substantially reduced expression"}
    ]}
  ]
}
